Measurements of several laboratories.
Target: Atypical kinase COQ8B, mitochondrial (COQ8B, Homo sapiens, UniProt Q96D53)
One construct used (Q96D53 1-544): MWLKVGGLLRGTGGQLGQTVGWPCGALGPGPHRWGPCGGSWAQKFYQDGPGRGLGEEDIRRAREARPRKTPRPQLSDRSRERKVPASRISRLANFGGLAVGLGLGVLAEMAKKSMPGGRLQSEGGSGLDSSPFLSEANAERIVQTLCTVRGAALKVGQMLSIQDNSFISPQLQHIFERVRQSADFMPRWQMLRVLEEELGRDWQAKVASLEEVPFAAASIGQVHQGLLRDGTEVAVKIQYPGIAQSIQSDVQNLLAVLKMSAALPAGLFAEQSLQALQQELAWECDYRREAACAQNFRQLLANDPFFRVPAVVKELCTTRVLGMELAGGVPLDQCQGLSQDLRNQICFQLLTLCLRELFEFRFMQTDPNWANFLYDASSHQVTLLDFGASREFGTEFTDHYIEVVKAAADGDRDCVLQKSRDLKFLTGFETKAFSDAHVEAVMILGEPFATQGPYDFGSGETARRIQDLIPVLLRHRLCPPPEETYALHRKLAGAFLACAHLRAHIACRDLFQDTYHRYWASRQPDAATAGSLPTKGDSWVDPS

C[C@@H]1CN(c2cc(-c3n[nH]c4ccc(OC5(C)CC5)cc34)ncn2)C[C@H](C)O1 — remaining binding (cell-free assay, competition with immobilised ligand; 0.1 µM): 72%
C[C@H]1CCN(c2nccc(-c3cnn4ncccc34)n2)C1 — remaining binding (binding; 1 µM): 92%
CNC(=O)Nc1ccc2c(c1)[C@@]1(CC2)OC(=O)N(CC(=O)N(Cc2ccc(F)cc2)[C@@H](C)C(F)(F)F)C1=O — remaining binding (cell-free assay, competition with immobilised ligand; 1 µM): 95%
O=C(Nc1c[nH]nc1C(=O)NC1CCNCC1)c1cc(F)cc(F)c1 — remaining binding (binding, competition with immobilised ligand; 1 µM): 100%
O=C(NCCCC1CCCCC1)c1ccc(CNC(=O)c2cnn(-c3ccccc3)c2C(F)(F)F)cc1 — remaining binding (cell-free assay, competition with immobilised ligand; 0.1 µM): 100%
C[C@@H](c1ccc(-n2cnc3c(N)ncnc32)cc1)N1CCc2nn(C)c(Cc3ccccc3)c2C1=O — remaining binding (binding, competition with immobilised ligand; 0.1 µM): 80%
CNC(=O)[C@@H]1CC[C@@H](n2c(-c3ccc4cnccc4c3)nc3ccc(C(=O)NCc4cccc(C(N)=O)c4)cc32)C1 — remaining binding (binding, competition with immobilised ligand; 1 µM): 99%
COc1ncc2cc3ccccc3nc2c1C#N — remaining binding (cell-free assay, competition with immobilised ligand; 5 µM): 100%
O=C(c1ccc(Nc2ncc(Cl)c(-c3cc4ccccc4s3)n2)cc1)N1CCC(N2CCCC2)CC1 — remaining binding (binding, competition with immobilised ligand; 1 µM): 44%
CN(CCCC(F)(F)F)c1nccc(-c2cnn3ncccc23)n1 — remaining binding (binding; 1 µM): 84%
CS(=O)(=O)N1CCCC(NC(=O)[C@H](CCC2CCCCC2)NC(=O)c2ccc(CNC(=O)c3cnc4ccccn34)cc2)C1 (stereo partly shown) — remaining binding (cell-free assay, competition with immobilised ligand; 0.1 µM): 100%
c1cncc(-c2cccc(Nc3nccc(NC4CCCCC4)n3)c2)c1 — remaining binding (binding, competition with immobilised ligand; 10 µM): 24%
CC1CCCN1c1nccc(-c2cnn3ncccc23)n1 (stereo not shown) — remaining binding (binding; 1 µM): 68%
O=C(NS(=O)(=O)c1ccc(NCC2CCOCC2)c([N+](=O)[O-])c1)c1ccc(N2CCN(Cc3ccc(C(F)(F)F)cc3-c3ccc(Cl)cc3)CC2)cc1Oc1cnc2[nH]ccc2c1 — remaining binding (cell-free assay, competition with immobilised ligand; 1 µM): 90%
c1cnn2ncc(-c3ccnc(N4CCC45COC5)n3)c2c1 — remaining binding (binding; 1 µM): 100%
COCCOc1nc(-c2ccc(Cl)nc2)nc2c1CN(C(=O)c1ncn3ccccc13)CC2 — remaining binding (cell-free assay, competition with immobilised ligand; 0.1 µM): 100%
CN(C)c1nccc(-c2cnc3ncccn23)n1 — remaining binding (binding; 1 µM): 75%
O=C(NCCCN1CCOCC1)c1ccc(Nc2ncc(Cl)c(-c3ccc(Cl)s3)n2)cc1 — remaining binding (binding, competition with immobilised ligand; 1 µM): 34%
Cc1cnn2ncc(-c3ccnc(N(C)C)n3)c2c1 — remaining binding (binding; 1 µM): 81%
COc1cnc(Nc2cccc(S(N)(=O)=O)c2)nc1N1CCN(c2ccccc2)C(=O)C1 — remaining binding (binding, competition with immobilised ligand; 1 µM): 100%
N[C@H]1CCN(c2nccc(-c3cnn4ncccc34)n2)C1 — remaining binding (binding; 1 µM): 74%
O=C(NCCCN1CCOCC1)c1ccc(Nc2nccc(-c3cc4ccccc4s3)n2)cc1 — remaining binding (binding, competition with immobilised ligand; 1 µM): 62%
